ChEMBL document CHEMBL1145203, “Synthesis of new benzoxazinone derivatives as neuropeptide Y5 antagonists for the treatment of obesity” (J Med Chem, 2005)
pIC50: −log10 of the molar value.

Assays:
[1] = target: T1, Neuropeptide Y receptor type 5 (Rattus norvegicus) (UniProt Q63634); assay: Inhibition of PYY effect on forskolin-stimulated cyclic AMP formation in C6 cells expressing rat NPY Y5 receptor; format: functional, cell-based; set-up: concentration or dose not given beside the values; conditions: concentration not given here
T1 sequence (whole entry): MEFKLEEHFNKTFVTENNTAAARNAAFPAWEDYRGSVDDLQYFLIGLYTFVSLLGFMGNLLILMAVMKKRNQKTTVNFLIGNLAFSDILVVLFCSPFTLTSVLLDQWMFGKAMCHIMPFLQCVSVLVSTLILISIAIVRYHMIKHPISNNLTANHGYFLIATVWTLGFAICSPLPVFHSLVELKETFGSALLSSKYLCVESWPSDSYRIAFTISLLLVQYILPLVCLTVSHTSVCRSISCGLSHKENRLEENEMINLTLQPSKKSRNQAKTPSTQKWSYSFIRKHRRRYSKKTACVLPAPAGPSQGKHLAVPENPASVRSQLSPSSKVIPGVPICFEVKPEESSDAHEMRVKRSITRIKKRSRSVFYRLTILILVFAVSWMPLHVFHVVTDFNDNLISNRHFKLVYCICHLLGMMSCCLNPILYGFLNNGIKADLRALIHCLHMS
Method in brief: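 C6 cells stably expressing rat NPY Y5, grown to 80% confluency in serum-free DMEM with L-glutamine, penicillin and streptomycin. Cells trypsinised 2 h before assay, about 50 000 cells/well. Compounds added with or without PYY; forskolin-stimulated cAMP measured after 30 min by FlashPlate with [125I]succinyl cAMP tracer. Expressed as % cAMP formation versus forskolin controls without PYY; three experiments in duplicate.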

[2] = target: T2, Neuropeptide Y receptor type 5 (Rattus norvegicus, UniProt Q63634); assay: Inhibition of [125I]PYY binding to the rat NPY Y5 receptor in C6 cells; format: cell-based
T2 sequence (Q63634 whole entry): T1 sequence (whole entry)
Method in brief: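 Radioligand [125I]-PYY 100 pM, incubated 2 h at 25 °C. Stopped with ice-cold buffer, filtered and washed, bound radioactivity counted. Nonspecific binding defined with 1 µM pNPY; triplicate.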

| Structure (SMILES) | inhibition [1] | pIC50 [2] |
| --- | --- | --- |
| O=C(CN1CCC(N2C(=O)OCc3cc(Cl)ccc32)CC1)Nc1ccc(Oc2ccccc2)cc1 | 99.2% | 7.22 |
| COC(=O)c1ccccc1NC(=O)CN1CCC(N2C(=O)OCc3cc(C)ccc32)CC1 |  | < 6.00 |
| N#Cc1ccc(NC(=O)CN2CCC(N3C(=O)OCc4ccccc43)CC2)cc1 | 88.7% | 6.88 |
| CCn1c2ccccc2c2cc(NC(=O)CN3CCC(N4C(=O)OCc5cccc(OC)c54)CC3)ccc21 | 19.2% | 6.12 |
| CCn1c2ccccc2c2cc(NC(=O)CN3CCC(N4C(=O)OCc5c(Cl)cccc54)CC3)ccc21 | 83.4% |  |
| COc1cccc2c1N(C1CCN(CC(=O)Nc3ccc4oc5ccccc5c4c3)CC1)C(=O)OC2 | 23.6% | 7.25 |
| CC(=O)c1ccc(NC(=O)CN2CCC(N3C(=O)OCc4cc(Cl)ccc43)CC2)cc1 | 99.9% | 7.68 |
| Cc1ccc2c(c1)COC(=O)N2C1CCN(CC(=O)Nc2ccc3c(c2)C(=O)c2ccccc2-3)CC1 | 93.9% | 7.06 |
| O=C(CN1CCC(N2C(=O)OCc3ccccc32)CC1)Nc1ccc(Cl)cc1 |  | 6.52 |
| O=C(CN1CCC(N2C(=O)OCc3cc(Cl)ccc32)CC1)Nc1ccc2c(c1)C(=O)c1ccccc1-2 | 94% | 7.16 |
| O=C(CN1CCC(N2C(=O)OCc3ccccc32)CC1)Nc1ccc2c(c1)-c1ccccc1C2=O | 100% | 7.63 |
| Cc1cccc2c1N(C1CCN(CC(=O)Nc3ccc4c(c3)-c3ccccc3C4=O)CC1)C(=O)OC2 | 93.8% | 7.30 |
| COC(=O)c1ccccc1NC(=O)CN1CCC(N2C(=O)OCc3cc(Cl)ccc32)CC1 |  | < 6.00 |
| O=C(CN1CCC(N2C(=O)OCc3ccccc32)CC1)Nc1ccccc1C(=O)c1ccccc1 |  | < 6.00 |
| O=C(CN1CCC(N2C(=O)OCc3cc(Cl)ccc32)CC1)Nc1ccc2c(c1)-c1ccccc1C2O (stereo not given) | 100% | 8.10 |
| O=C(CN1CCC(N2C(=O)OCc3ccccc32)CC1)Nc1ccc2c(c1)C(=O)c1ccccc1-2 |  | < 6.00 |
| CCn1c2ccccc2c2cc(NC(=O)CN3CCC(N4C(=O)OCc5cccc(C)c54)CC3)ccc21 | 96.9% | 7.30 |
| Cc1ccc2c(c1)COC(=O)N2C1CCN(CC(=O)Nc2ccc(Oc3ccccc3)cc2)CC1 | 94.5% | 6.98 |
| Cc1cccc2c1N(C1CCN(CC(=O)Nc3ccc4c(c3)-c3ccccc3C4O)CC1)C(=O)OC2 (stereo not given) | 100% | 7.52 |
| COC(=O)c1ccccc1NC(=O)CN1CCC(N2C(=O)OCc3cccc(C)c32)CC1 |  | < 6.00 |

| Structure (SMILES) | inhibition [1] | pIC50 [2] |
| --- | --- | --- |
| O=C(CN1CCC(N2C(=O)OCc3ccccc32)CC1)Nc1ccc2c(c1)-c1ccccc1C2O (stereo not given) | 96.1% | 8.06 |
| CC(=O)c1ccc(NC(=O)CN2CCC(N3C(=O)OCc4cc(C)ccc43)CC2)cc1 | 89.4% | 7.59 |
| Cc1cccc2c1N(C1CCN(CC(=O)Nc3ccccc3)CC1)C(=O)OC2 |  | < 6.00 |
| O=C(CN1CCC(N2C(=O)OCc3cc(Cl)ccc32)CC1)Nc1ccc2ncccc2c1 | 71.9% | 6.83 |
| O=C(CN1CCC(N2C(=O)OCc3cc(Cl)ccc32)CC1)Nc1ccc2c(c1)-c1ccccc1C2=O | 100% | 7.60 |
| N#Cc1ccc(NC(=O)CN2CCC(N3C(=O)OCc4cc(Cl)ccc43)CC2)cc1 | 91.5% | 6.70 |
| O=C(CN1CCC(N2C(=O)OCc3cc(Cl)ccc32)CC1)Nc1ccccc1C(=O)c1ccccc1 |  | < 6.00 |
| Cc1cccc2c1N(C1CCN(CC(=O)Nc3ccccc3C(=O)c3ccccc3)CC1)C(=O)OC2 |  | < 6.00 |
| O=C(CN1CCC(N2C(=O)OCc3cc(Cl)ccc32)CC1)Nc1ccc(C(=O)c2ccccc2)cc1 | 97.4% | 7.95 |
| O=C(CN1CCC(N2C(=O)OCc3ccccc32)CC1)Nc1ccccc1 |  | < 6.00 |
| O=C(CN1CCC(N2C(=O)OCc3ccccc32)CC1)Nc1cccc2c1-c1ccccc1C2=O |  | 6.86 |
| COC(=O)c1ccccc1NC(=O)CN1CCC(N2C(=O)OCc3ccccc32)CC1 |  | < 6.00 |
| CCn1c2ccccc2c2cc(NC(=O)CN3CCC(N4C(=O)OCc5cc(Cl)ccc54)CC3)ccc21 | 99.3% | 7.00 |
| O=C(CN1CCC(N2C(=O)OCc3cc(Cl)ccc32)CC1)Nc1ccc(C2CCCCC2)cc1 | 98.4% | 6.95 |
| O=C(CN1CCC(N2C(=O)OCc3ccccc32)CC1)Nc1ccc(Oc2ccccc2)cc1 | 100% | 7.70 |
| Cn1c2ccccc2c2cc(NC(=O)CN3CCC(N4C(=O)OCc5ccccc54)CC3)ccc21 | 88.7% | 8.02 |
| CC(=O)c1ccc(NC(=O)CN2CCC(N3C(=O)OCc4ccccc43)CC2)cc1 | 95.4% | 7.76 |
| Cc1cccc2c1N(C1CCN(CC(=O)Nc3ccc(Cl)cc3)CC1)C(=O)OC2 |  | < 6.00 |
| O=C(CN1CCC(N2C(=O)OCc3cc(F)ccc32)CC1)Nc1ccc2ncccc2c1 | 93.3% |  |
| Cc1cccc2c1N(C1CCN(CC(=O)Nc3ccc(C(=O)c4ccccc4)cc3)CC1)C(=O)OC2 | 100% | 7.40 |
